Screening results deposited in PubChem BioAssay by The Scripps Research Institute Molecular Screening Center.
The list is not random: actives were taken first. Their share in the collection is about 4.6%.
OX1R antag-1: OX1R (HCRTR1) antagonists, primary screen, fluorescence, CHO/OX1R cells, Fluo-8 calcium, orexin A. Orexin/Hypocretin receptor type 1 (Homo sapiens), O43613. Fluo-8 calcium fluorescence. inhibition, % at 5 µM. actives 0.43% (n = 330,000). AID 434989, 2010;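 active means inhibition above its plate's threshold, mean inhibition of all tested compounds on the plate plus 3 SD, cut at about 37% in these data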
OX1R antag-2: antagonists of human orexin 1 receptor (OX1R) | OX1R-expressing cells, FRET antagonist read-out | actives 1.8% (n = 330,000) | inhibition, % at 6.6 µM; in the data active means inhibition mostly above about 38%, no sharp cut-off; inactive means mostly below about 40%
TAAR1 antagonist: human TAAR1 antagonists, primary screen, Fluo-8 calcium fluorescence, CHO RD-HGA16 cells. antagonist. Trace amine-associated receptor 1 (Homo sapiens), Q96RJ0. inhibition, % at 3 µM. AID 624466, 2012. actives 1.5% (n = 360,000);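 active means inhibition above a per-plate cutoff, the mean inhibition of test compounds on that plate plus 3 SD, cut at about 49% in these data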
Target sequence (Q96RJ0 whole entry, looked up): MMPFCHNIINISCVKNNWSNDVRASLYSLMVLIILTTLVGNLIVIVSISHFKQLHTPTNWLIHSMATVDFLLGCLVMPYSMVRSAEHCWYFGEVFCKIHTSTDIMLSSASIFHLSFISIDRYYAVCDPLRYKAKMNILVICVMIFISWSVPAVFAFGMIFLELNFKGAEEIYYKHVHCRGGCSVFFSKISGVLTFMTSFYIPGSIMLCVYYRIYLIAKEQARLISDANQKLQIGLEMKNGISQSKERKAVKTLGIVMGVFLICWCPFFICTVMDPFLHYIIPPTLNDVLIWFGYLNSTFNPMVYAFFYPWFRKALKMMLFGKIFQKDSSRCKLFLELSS
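test system = CHO RD-HGA16 cells bearing hTAAR1 | replication = singlicate | controls = DMSO-only wells and EC80 β-PEA-stimulated wells | reagent = EC80 β-phenethylamine stimulus | read-out basis = percent inhibition of PEA-evoked calcium signal, max/basal emission ratio | schedule = seeding 17-24 h prior, 75-min 37 °C, 30-min RT dye loading | signal = kinetic Fluo-8 calcium fluorescence measurement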
CHO parental Ca: ATP-evoked calcium signal inhibitors, parental CHO, primary screen, counter-screen for OX1R antagonist project, cell-based, fluorescence, Fluo-8 calcium dye. parental CHO-K1, ATP-induced calcium, Fluo-8 fluorescence. inhibition, % at 5.6 µM. actives 0.63% (n = 330,000);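 active means inhibition above that plate's mean sample inhibition plus 3 SD, cut at about 26% in these data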
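Test system: parental CHO cells; detection: calcium-sensitive Fluo-8 fluorescence; evaluation: percent inhibition of calcium signal; also added: ATP as calcium-mobilizing challenge; repeats: one well per compound; control set: ATP-challenged DMSO wells low, unchallenged DMSO wells high; compound: single nominal dose of 5.6 µM per compound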
GPR7 antag: GPR7 receptor antagonists, primary screen, cell-based, fluorescence, single concentration | Neuropeptides B/W receptor type 1 (Homo sapiens), P48145 | GPR7-expressing cells, fluorescence antagonist assay | inhibition, % at 4.4 µM | actives 1.1% (n = 290,000) | AID 1861, 2009; in the data active means inhibition above about 16%, passing the limit was not always enough;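 further: cells stimulated with the agonist NPW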
TAAR1 ag: human TAAR1 agonists, primary screen, Fluo-8 calcium fluorescence, CHO RD-HGA16 cells; AID 624467, 2012; vehicle wells 0%, saturating PEA agonist 100%; activation, % at 3 µM; Trace amine-associated receptor 1 (Homo sapiens), Q96RJ0; actives 0.99% (n = 360,000);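 active means activation above the mean activation of all test compounds in the run plus 3 SD, cut at about 38% in these data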
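Assay system: CHO-derived RD-HGA16 cells with stable Gα16 and human TAAR1; timing: 17-24 h seeding, 75 min 37 °C dye, 30 min RT; read-out: % activation from peak over basal fluorescence ratio, DMSO-to-PEA scaled; measured by: kinetic Fluo-8 calcium fluorescence; benchmarks: low control DMSO, high control PEA (EC100); doses: 3 µM single concentration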
Of the large screens only hits and unclear results are named; the others gave an inactive call.

O=C(COC(=O)c1cc([N+](=O)[O-])ccc1N1CCOCC1)NC1CCCCC1	OX1R antag-2 53 (no result: GPR7 antag)
N#C/C(=N\Nc1ccc(S(=O)(=O)N2CCCCCC2)cc1)C(N)=S	OX1R antag-2 49
O=C1c2cc(CO)cc(O)c2C(=O)c2c(O[C@@H]3OC(CO)[C@@H](O)[C@@H](O)[C@@H]3O)cccc21 (some centres undefined)	OX1R antag-2 73 (no result: GPR7 antag)
CCOC(=O)N1CCC(NC(=O)CN2C(=O)C(CC)Oc3ccc(C)cc32)CC1 (centres undefined)	none
Fc1ccccc1NC(=S)N(CCCN1CCOCC1)Cc1cccnc1	none
CCCn1c(SCC(=O)Nc2cccc(F)c2)nc(O)cc1=O	OX1R antag-1 79, CHO parental Ca 40 (no result: GPR7 antag)
COc1ccc(OCC(O)CNCCOc2ccccc2OC)c(C(C)(C)C)c1 (centres undefined)	TAAR1 ag 50
CN1OC[C@@H]2CN3C(=NCCc4ccccc4)Sc4ccccc4[C@@H]3C[C@@H]21	none (no result: OX1R antag-1, OX1R antag-2, CHO parental Ca, GPR7 antag)
O=C(/C=C/c1c(Cl)cccc1Cl)NCCc1ccccc1	TAAR1 ag 38
CCOc1ccc(CCNC(=O)CS(=O)Cc2nc(-c3ccccc3Cl)oc2C)cc1OCC (centres undefined)	OX1R antag-2 72.1
O=C(O)C1CCCN1S(=O)(=O)c1cccs1 (centres undefined)	none (no result: OX1R antag-1, OX1R antag-2, TAAR1 antagonist, CHO parental Ca, TAAR1 ag)
O=C(CN1C(=O)/C(=C2\SC(=S)N(C3CCS(=O)(=O)C3)C2=O)c2ccccc21)Nc1ccc(F)cc1 (centres undefined)	none
COc1cc(CC(=O)Nc2cccc(S(=O)(=O)N(C)c3ccccc3)c2)cc(OC)c1OC	none (no result: GPR7 antag)
CCCNc1[nH]c(=O)n(C)c(=O)c1N=O	OX1R antag-2 69
COc1cc(/C=C/C(=O)OCC(=O)N2CC(C)OC(C)C2)ccc1OCC#N (centres undefined)	none (no result: OX1R antag-1, OX1R antag-2, CHO parental Ca, GPR7 antag)
O=c1c2ccccc2nc(/C=C/c2cccnc2)n1Cc1ccccc1	none (no result: OX1R antag-1, OX1R antag-2, CHO parental Ca)
CCOC(=O)c1oc2ccccc2c1NC(=O)c1cccc(OC)c1OC	TAAR1 antagonist 49.1
Cc1ccc([C@@H]2CC=C(C(=O)O)[C@H](c3ccc(F)cc3)N2S(=O)(=O)c2ccc(C)cc2)cc1	OX1R antag-2 70 (no result: GPR7 antag)
COc1ccc(C(c2c(O)ccc3ccccc23)N2CCOCC2)c(OC)c1 (centres undefined)	OX1R antag-1 71.2, CHO parental Ca 68.2
O=C(Nc1ccc2ccccc2c1)c1cnccn1	none
O=c1[nH]c(/C=C\c2ccc(O)c(Cl)c2)nc(O)c1[N+](=O)[O-]	OX1R antag-2 51.3
CC1=C(C)/C(=N/OC(=O)c2cccc([N+](=O)[O-])c2)C=CC1=O	OX1R antag-2 74 (no result: TAAR1 antagonist, TAAR1 ag)
O=C(COC(=O)c1cc([N+](=O)[O-])ccc1N1CCOCC1)Nc1ccc(Cl)cn1	OX1R antag-2 52
COc1ccc(NC(=O)c2cc3c(=O)n(C)c4ccccc4c3s2)cc1OC	OX1R antag-2 54
Cn1c(=O)c2c(ncn2CC(=O)OCCCC(=O)c2ccc(Br)cc2)n(C)c1=O	CHO parental Ca 35 (no result: GPR7 antag)
N#CCC1(O)C(=O)Nc2ccccc21 (centres undefined)	none (no result: OX1R antag-1, OX1R antag-2, CHO parental Ca, GPR7 antag)
O=C(Nc1ccc2ccccc2c1)C(c1ccccc1)n1c(=O)c(-c2cc3ccccc3[nH]2)nc2ccccc21 (centres undefined)	none (no result: OX1R antag-1, OX1R antag-2, CHO parental Ca, GPR7 antag)
O=C(NCc1ccccc1)[C@H]1CCCN1C(=O)[C@H]1CCCN1C(=O)N1CCCCC1	none (no result: OX1R antag-1, OX1R antag-2, CHO parental Ca, GPR7 antag)
COc1ccc(CCN(Cc2cccs2)S(=O)(=O)c2ccc(S(=O)(=O)N(C)C3CCCCC3)cc2)cc1OC	none
O=C(c1nc2nc(-c3ccc(Cl)cc3)cc(C(F)(F)F)n2n1)N1CCOCC1	OX1R antag-2 46
COc1cccc(N=Nc2c(=O)[nH]n3c(C)cc(C)nc23)c1	OX1R antag-2 64
O=C(NCCc1ccc(Cl)cc1)C1CCN(C(=O)N2CCOc3ccccc32)CC1	TAAR1 antagonist 50
CC(C)(C)C(=O)Cn1nc(Cl)nc1Cl	none
